The test system of data set [1] is HEK293. The data set is described as follows: Modulation of recombinant human FGF141b (1 to 252 residues)-recombinant human Nav1.6 C-terminal tail (1763 to 1976 residues) protein-protein interaction expressed in HEK293 cells assessed as relative luminescence value at 50 uM measured at 2 mins interval for 20 mins by split-luciferase complementation assay relative to control. The data set is classed as cell-based. The conditions noted are these: time min 2-20. The gist of the method: (§1)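 Double-stable HEK293 line expressing CLuc-FGF14 and CD4-Nav1.6-C-tail-NLuc, kept on G418 and puromycin. Cells seeded for 24 h, then given compound for 1 h in serum-free, phenol red-free DMEM/F12 with a final 0.5% DMSO: 50 μM for screening, 0.25–100 μM over eight concentrations for dose-response; n = 4. D-luciferin added and read every 2 min for 20 min at 37 °C. Peak luminescence expressed as percent of per-plate DMSO mean (n = 32). IC50 from four-parameter nonlinear fit. At least 3 experiments.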

In data set [2] the test system is HEK293. Kind of data set: Inhibition of full-length Photinus pyralis luciferase transfected in HEK293 cells at 25 uM incubated for 1 hrs by split-luciferase complementation assay. The data set is classed as cell-based. In a few lines: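 HEK293 cells transfected with full-length Photinus pyralis luciferase, then treated 1 h with 25 μM compound (n = 4) or 0.5% DMSO (n = 32). Luminescence read after D-luciferin addition, as in the LCA, normalized to per-plate DMSO controls. One-way ANOVA with Dunnett's test.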

The subject of data set [3] is HEK293. Kind of data set: Cytotoxicity against HEK293 cells assessed as reduction in cell viability measured after 18 hrs by celltiter-blue assay. The conditions noted are these: human, hek293, 18 h. On the technique in general: The colour change of resazurin is a common sign of viable cells or microbes.
In data set [4] the test system is HEK293. Kind of data set: Modulation of recombinant human FGF141b (1 to 252 residues)-recombinant human Nav1.6 C-terminal tail (1763 to 1976 residues) protein-protein interaction expressed in HEK293 cells measured at 2 mins interval for 20 mins by split-luciferase complementation assay relative to control. The note with it: filed as modulator, time min 2-20. The data set is classed as cell-based. In a few lines:
as §1

Data set [5] in a line: Modulation of recombinant human FGF141b (1 to 252 residues)-recombinant human Nav1.6 C-terminal tail (1763 to 1976 residues) protein-protein interaction expressed in HEK293 cells measured at 2 mins interval for 20 mins by split-luciferase complementation assay. The data set is classed as cell-based. In a few lines:
as §1

In data set [6] the target is T1, Fibroblast growth factor 14 (Homo sapiens, UniProt Q92915).
T1 sequence (Q92915 whole entry): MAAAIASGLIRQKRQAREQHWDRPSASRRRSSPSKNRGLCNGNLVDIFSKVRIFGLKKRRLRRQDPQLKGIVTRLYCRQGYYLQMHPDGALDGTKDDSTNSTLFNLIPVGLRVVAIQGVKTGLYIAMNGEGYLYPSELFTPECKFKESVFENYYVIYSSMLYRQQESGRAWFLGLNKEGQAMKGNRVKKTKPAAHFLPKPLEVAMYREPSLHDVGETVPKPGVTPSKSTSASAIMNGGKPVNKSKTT
Kind of data set: Binding affinity to human recombinant FGF14 expressed in Escherichia coli BL21 assessed as dissociation constant by SPR analysis. The gist of the method: (§2)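 Biacore T100 runs with FGF14 (17,896 RU) or Nav1.6 C-tail (6,800 RU) amine-coupled on CM5 at pH 5.5. Compounds at 0.195–200 μM in PBS, 0.005% Tween-20, 2% DMSO; 50 μL/min at 25 °C. 120 s association, 150 s dissociation, DMSO calibration, blank subtraction. Rates from a Langmuir 1:1 fit; KD averages the kinetic and steady-state values. At least duplicate experiments.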
(In general: In SPR one partner is held on a chip, and binding of the other changes the refractive index at the surface.)

The target in data set [7] is T2, Sodium channel protein type 8 subunit alpha (Homo sapiens, UniProt Q9UQD0). The data set is described as follows: Binding affinity to human recombinant Nav1.6 C-terminal domain expressed in Escherichia coli BL21 assessed as dissociation constant by SPR analysis. The gist of the method:
as §2
Target sequence in this assay (Q9UQD0 whole entry, the tested form may be a part): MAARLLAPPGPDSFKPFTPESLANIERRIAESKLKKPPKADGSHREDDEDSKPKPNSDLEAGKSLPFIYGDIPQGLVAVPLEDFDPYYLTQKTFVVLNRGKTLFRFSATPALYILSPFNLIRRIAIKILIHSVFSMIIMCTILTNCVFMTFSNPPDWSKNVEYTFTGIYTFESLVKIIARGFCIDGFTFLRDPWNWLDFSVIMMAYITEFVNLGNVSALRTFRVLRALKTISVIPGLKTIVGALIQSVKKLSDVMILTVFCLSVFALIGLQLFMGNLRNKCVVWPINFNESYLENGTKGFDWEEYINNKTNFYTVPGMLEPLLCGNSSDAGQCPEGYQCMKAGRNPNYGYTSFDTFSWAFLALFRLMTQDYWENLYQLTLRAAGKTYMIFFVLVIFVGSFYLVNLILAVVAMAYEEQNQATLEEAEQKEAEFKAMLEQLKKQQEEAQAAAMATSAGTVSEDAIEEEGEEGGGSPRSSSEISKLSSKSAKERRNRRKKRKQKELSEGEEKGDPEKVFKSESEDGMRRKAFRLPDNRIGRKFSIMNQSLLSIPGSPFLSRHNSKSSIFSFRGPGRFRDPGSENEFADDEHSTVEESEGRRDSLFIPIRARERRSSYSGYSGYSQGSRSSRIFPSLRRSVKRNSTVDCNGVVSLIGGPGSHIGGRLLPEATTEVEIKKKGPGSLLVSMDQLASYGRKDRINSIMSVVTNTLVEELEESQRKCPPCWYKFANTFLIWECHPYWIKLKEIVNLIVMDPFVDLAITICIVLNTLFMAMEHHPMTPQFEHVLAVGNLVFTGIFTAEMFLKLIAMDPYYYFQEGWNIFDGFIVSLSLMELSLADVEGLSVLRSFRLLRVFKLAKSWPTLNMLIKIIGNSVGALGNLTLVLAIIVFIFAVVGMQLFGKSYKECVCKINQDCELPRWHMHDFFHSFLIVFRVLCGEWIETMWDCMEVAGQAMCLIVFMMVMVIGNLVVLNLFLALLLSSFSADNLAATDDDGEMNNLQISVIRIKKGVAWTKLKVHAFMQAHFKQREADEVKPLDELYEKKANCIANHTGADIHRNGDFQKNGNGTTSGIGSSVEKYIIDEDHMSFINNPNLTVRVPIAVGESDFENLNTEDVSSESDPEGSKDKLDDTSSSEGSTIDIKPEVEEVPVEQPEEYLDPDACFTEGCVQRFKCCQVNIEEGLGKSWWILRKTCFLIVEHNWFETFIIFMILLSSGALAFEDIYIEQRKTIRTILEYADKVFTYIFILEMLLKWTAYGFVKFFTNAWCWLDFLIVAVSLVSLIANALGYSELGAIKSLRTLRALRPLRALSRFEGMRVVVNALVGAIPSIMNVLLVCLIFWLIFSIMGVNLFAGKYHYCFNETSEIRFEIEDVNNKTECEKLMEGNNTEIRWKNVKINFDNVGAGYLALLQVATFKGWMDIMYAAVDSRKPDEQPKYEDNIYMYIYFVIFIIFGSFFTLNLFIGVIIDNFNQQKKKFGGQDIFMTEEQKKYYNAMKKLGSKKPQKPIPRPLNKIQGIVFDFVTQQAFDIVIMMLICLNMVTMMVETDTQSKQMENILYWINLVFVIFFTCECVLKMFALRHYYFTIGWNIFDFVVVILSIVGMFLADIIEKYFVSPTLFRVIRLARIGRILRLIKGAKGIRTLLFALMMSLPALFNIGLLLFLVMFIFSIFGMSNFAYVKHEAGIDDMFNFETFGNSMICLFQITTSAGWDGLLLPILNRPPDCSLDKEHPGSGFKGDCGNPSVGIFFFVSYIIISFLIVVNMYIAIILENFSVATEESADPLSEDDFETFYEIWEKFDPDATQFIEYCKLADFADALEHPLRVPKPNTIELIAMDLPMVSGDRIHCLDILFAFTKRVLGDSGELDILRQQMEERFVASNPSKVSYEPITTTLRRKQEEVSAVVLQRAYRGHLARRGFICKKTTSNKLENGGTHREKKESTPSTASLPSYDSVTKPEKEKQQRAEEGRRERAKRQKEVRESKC

Data set [8] deals with T2, Sodium channel protein type 8 subunit alpha. Kind of data set: Binding affinity to human recombinant Nav1.6 C-terminal domain expressed in Escherichia coli BL21 assessed as assessed as induction of protein denaturation by measuring change in melting temperature at 10 uM by fluorescent dye based thermal shift assay. The note with it: filed as modulator, dose 50.0 µM.
Target sequence in this assay (Q9UQD0 whole entry, looked up, the tested form may be a part): as the sequence (Q9UQD0 whole entry, the tested form may be a part) above
In data set [9] the target is T3, Fibroblast growth factor 14 (Homo sapiens) (UniProt Q92915).
T3 sequence (whole entry): T1 sequence (Q92915 whole entry)
The data set is described as follows: Binding affinity to human recombinant FGF14 expressed in Escherichia coli BL21 assessed as assessed as induction of protein denaturation by measuring change in melting temperature at 50 uM by fluorescent dye based thermal shift assay. The note with it: filed as modulator.

In data set [10] the target is T2, Sodium channel protein type 8 subunit alpha. The data set is described as follows: Binding affinity to human recombinant Nav1.6 C-terminal domain expressed in Escherichia coli BL21 assessed as dissociation rate constant by SPR analysis. The note with it: filed as modulator. In a few lines:
as §2
Target sequence in this assay (Q9UQD0 whole entry, looked up, the tested form may be a part): as the sequence (Q9UQD0 whole entry, the tested form may be a part) above

Data set [11] addresses T3, Fibroblast growth factor 14 (Homo sapiens). The data set is described as follows: Binding affinity to human recombinant FGF14 expressed in Escherichia coli BL21 assessed as association rate constant by SPR analysis. The conditions noted are these: filed as modulator. In a few lines:
as §2

Data set [12] concerns the target T2, Sodium channel protein type 8 subunit alpha. Kind of data set: Binding affinity to human recombinant Nav1.6 C-terminal domain expressed in Escherichia coli BL21 assessed as association rate constant by SPR analysis. The conditions noted are these: filed as modulator. The gist of the method: as §2
Target sequence in this assay (Q9UQD0 whole entry, looked up, the tested form may be a part): as the sequence (Q9UQD0 whole entry, the tested form may be a part) above

A word on the IC50: it is the concentration that gives 50% inhibition. One may read the Kd as the equilibrium constant for the complex coming apart. By ΔTm is commonly meant the change in melting temperature against a reference sample.

Calls of active or inactive are those of the source. The rule behind the calls is not given here. Residues, ends and D or L forms follow the SMILES beside them. *: point of attachment. Adamantane1carbonyl = O=C(C12CC3CC(CC(C3)C1)C2)*; Morpholide = C1CN(*)CCO1; Cbz = O=C(OCc1ccccc1)*; NHBn = c1ccc(CN*)cc1; Bz = O=C(c1ccccc1)*; NHCH2CH2OH = OCCN*; X2 = C1O[C@@H]1CO*; OtBu = CC(C)(C)O*; NEt2 = CCN(CC)*; X1 = C#CCO*

As for `COC(=O)[C@@H](NC(=O)[C@H](CCC(=O)OC(C)(C)C)NC(=O)[C@H](CC(C)C)NC(=O)[C@@H]1CCCN1C(C)=O)C(C)C` (Ac-PLE(OtBu)V-OMe), the Activity in the data set with HEK293 [1] was found to be 95%.

For `CC(=O)N1CCC[C@H]1C(=O)N[C@@H](CC(C)C)C(=O)N[C@@H](CCC(=O)O)C(=O)N[C@H](C(N)=O)C(C)C` (Ac-PLEV-NH2), the Activity in the data set on HEK293 [1] was 79.4%.

As for `CC(C)C[C@H](NC(=O)[C@@H]1CCCN1C(=O)C12CC3CC(CC(C3)C1)C2)C(=O)N[C@@H](CCC(=O)OC(C)(C)C)C(=O)N[C@H](C(N)=O)C(C)C` (Adamantane1carbonyl-PLE(OtBu)V-NH2), in the data set on HEK293 [2], the inhibition entry was “inactive”. Further, the Activity result was “Non-Toxic” in the data set with HEK293 [3] and 68.7% in the data set with HEK293 [1]. The Efficacy in the data set with HEK293 [4] is 82.1%. Moreover, the IC50 in data set [5] came to 49 µM.

As for `C#CCOC(=O)[C@@H](NC(=O)[C@H](CCC(=O)OC(C)(C)C)NC(=O)[C@H](CC(C)C)NC(=O)[C@@H]1CCCN1C(=O)C12CC3CC(CC(C3)C1)C2)C(C)C` (Adamantane1carbonyl-PLE(OtBu)V-X1), in the data set on HEK293 [2], the inhibition result is “inactive”. In addition, the Activity entry in the data set on HEK293 [3] was “Non-Toxic”; with HEK293 [1] (filed as modulator), 5.1%. Further, the figures for the Kd in data set [6] and in data set [7] were 14.7 µM and more than 200 µM, respectively. Further, the ΔTm in data set [8] is -0.15 °C; in [9], -1.85 °C. The K is 1.45 10^-3/s in data set [10], 2.58 10^4/M/s in data set [11] and 1.26 10^5/M/s in data set [12]. Besides, the Efficacy in the data set with HEK293 [4] came to 96.6%. The IC50 in [5] is 13.8 µM.

As for `CC(C)C[C@H](NC(=O)[C@@H]1CCCN1C(=O)C12CC3CC(CC(C3)C1)C2)C(=O)N[C@@H](CCC(=O)OC(C)(C)C)C(=O)N[C@H](C(=O)OC[C@@H]1CO1)C(C)C` (Adamantane1carbonyl-PLE(OtBu)V-X2), in the data set on HEK293 [2], the inhibition entry was “inactive”. Besides, the results for the Activity entry in the data set with HEK293 [3] and in the data set with HEK293 [1] (filed as modulator) were “Non-Toxic” and 13.1%, respectively. Also, the Efficacy in the data set on HEK293 [4] worked out at 91.4%. In addition, the IC50 in data set [5] was 25.1 µM.

In the case of `CC(C)C[C@H](NC(=O)[C@@H]1CCCN1C(=O)c1ccccc1)C(=O)N[C@@H](CCC(=O)OC(C)(C)C)C(=O)N[C@H](C(N)=O)C(C)C` (Bz-PLE(OtBu)V-NH2), in the data set on HEK293 [1], the Activity is 105%.

In the case of `CC(C)C[C@H](NC(=O)[C@@H]1CCCN1C(=O)OCc1ccccc1)C(=O)N[C@@H](CCC(=O)OC(C)(C)C)C(=O)N[C@H](C(=O)N1CCOCC1)C(C)C` (Cbz-PLE(OtBu)V-Morpholide), the Activity in the data set with HEK293 [1] turned out to be 72%.

For `CCN(CC)C(=O)[C@@H](NC(=O)[C@H](CCC(=O)OC(C)(C)C)NC(=O)[C@H](CC(C)C)NC(=O)[C@@H]1CCCN1C(=O)OCc1ccccc1)C(C)C` (Cbz-PLE(OtBu)V-NEt2), the Activity in the data set with HEK293 [1] worked out at 92.3%.

As for `CC(C)C[C@H](NC(=O)[C@@H]1CCCN1C(=O)OCc1ccccc1)C(=O)N[C@@H](CCC(=O)OC(C)(C)C)C(=O)N[C@H](C(N)=O)C(C)C` (Cbz-PLE(OtBu)V-NH2), the Activity in the data set on HEK293 [1] was determined as 112%.

`CC(C)C[C@H](NC(=O)[C@@H]1CCCN1C(=O)OCc1ccccc1)C(=O)N[C@@H](CCC(=O)OC(C)(C)C)C(=O)N[C@H](C(=O)NCc1ccccc1)C(C)C` (Cbz-PLE(OtBu)V-NHBn): the inhibition entry in the data set with HEK293 [2] was “inactive”. For the same molecule, the results for the Activity entry in the data set with HEK293 [3] and in the data set with HEK293 [1] were “Non-Toxic” and 134%, respectively.

As for `CC(C)C[C@H](NC(=O)[C@@H]1CCCN1C(=O)OCc1ccccc1)C(=O)N[C@@H](CCC(=O)OC(C)(C)C)C(=O)N[C@H](C(=O)NCCO)C(C)C` (Cbz-PLE(OtBu)V-NHCH2CH2OH), in the data set on HEK293 [1], the Activity came to 118%.

With `CNC(=O)[C@@H](NC(=O)[C@H](CCC(=O)OC(C)(C)C)NC(=O)[C@H](CC(C)C)NC(=O)[C@@H]1CCCN1C(=O)OCc1ccccc1)C(C)C` (Cbz-PLE(OtBu)V-NHMe), the Activity in the data set with HEK293 [1] worked out at 103%.

(Values after ChEMBL document CHEMBL4699573, “Design, Synthesis, and Pharmacological Evaluation of Analogues Derived from the PLEV Tetrapeptide as Protein-Protein Interaction Modulators of Voltage-Gated Sodium Channel 1.6” (J Med Chem, 2020).)
